Reference: paper PMC9218293 (Molecular Therapy Oncolytics, 2022)
Like-named read-outs stand apart in the source and are kept apart here.

Assays:
[1] = system: P-ERK1/2 (Thr202/Tyr204) in YUMM1.7R cells; test: Immunoblotting for P-ERK1/2 after vemurafenib; format: cell-based, mouse; settings: vemurafenib 5 μM; YUMM1.7R condition 1; immunoblot; Figure S1C
YUMM1.7P-derived tumors = test: Syngeneic mouse melanoma model, tumor growth; format: in vivo, C57BL/6 mice; settings: 20 mg/kg i.p. daily; n = 6 mice/group; Figure 1A
Outline: (§1)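 Tumors were established in C57BL/6 mice (6–8 weeks) by s.c. injection of 3 × 10⁵ YUMM1.7P or YUMM1.7R cells. Daily i.p. vehicle or vemurafenib was given at 20 mg/kg. Tumor size was monitored, n = 6 mice/group, as means ± SEM with two-way ANOVA and Tukey's post hoc test. Mice with tumors >1,500 mm³ were euthanized.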

[2] = system: TME of YUMM1.7P-derived tumors; test: Flow cytometry of tumor-infiltrating immune cells; format: in vivo, C57BL/6 mice; settings: VEM 20 mg/kg i.p. daily, n = 6
Outline: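 C57BL/6 mice (6–8 weeks) received 3 × 10⁵ YUMM1.7P cells s.c. Vehicle or vemurafenib was given at 20 mg/kg i.p. daily. Tumors were harvested and dissociated to single cells. Dead cells were excluded with fixable viability dye eFluor 506. Populations were gated as frequencies among live/dead⁻CD45⁺ cells: MDSCs CD45⁺CD11b⁺Gr1⁺, TAMs CD45⁺Gr1⁻CD11b⁺F4/80⁺, CD8⁺ T cells CD45⁺CD3⁺CD8⁺. n = 6 mice/group, means ± SEM.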

YUMM1.7R-derived tumors = test: Syngeneic mouse melanoma model, tumor growth and survival; format: in vivo, C57BL/6 mice; settings: 20 mg/kg i.p. daily; n = 6 mice/group; Figure 1A
Outline: as §1

[3] = system: TME of YUMM1.7R-derived tumors; test: Flow cytometry of tumor-infiltrating immune cells; format: in vivo, C57BL/6 mice; settings: VEM 20 mg/kg i.p. daily, n = 6
YUMM1.7P cells = test: WST-8 cell viability assay; format: cell-based; settings: Mus musculus, read-out: IC50 value of vemurafenib for YUMM1.7P cells
Outline: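 Parental mouse melanoma YUMM1.7 cells (BRAF V600E) were grown in DMEM/F12 with 10% fetal bovine serum and 1% penicillin/streptomycin at 37°C, humidified 5% CO₂.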

[4] = system: P-ERK1/2 (Thr202/Tyr204) in YUMM1.7P cells; test: Immunoblotting for P-ERK1/2 after vemurafenib; format: cell-based, mouse; settings: vemurafenib 5 μM, immunoblot, Figure S1C
YUMM1.7R cells = test: WST-8 cell viability assay; format: cell-based; settings: Mus musculus
Outline: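 Resistant YUMM1.7R cells were derived by exposing parental YUMM1.7 cells to vemurafenib for 8–10 weeks, with the concentration escalated from a low (condition 1) or medium (condition 2) start. They were then kept under continuous 5 μM vemurafenib in DMEM/F12 with 10% fetal bovine serum and 1% penicillin/streptomycin at 37°C, 5% CO₂.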

CCCS(=O)(=O)Nc1ccc(F)c(C(=O)c2c[nH]c3ncc(-c4ccc(Cl)cc4)cc23)c1F [vemurafenib]
ERK phosphorylation [1]: this reduction was dramatically suppressed | inhibition of tumor growth (YUMM1.7P-derived tumors): highly sensitive | frequency of CD8+ T cells ([2]; CD45+CD3+CD8+, Figure 1D): increased | frequency of MDSCs ([2]; CD45+CD11b+Gr1+, Figure 1B): significant decrease | frequency of TAMs ([2]; CD45+Gr1-CD11b+F4/80+, Figure 1C): significant decrease | frequency of CD3+CD4+ T cells ([2]; Figure S3): No significant change | tumor growth (YUMM1.7R-derived tumors): unaffected | frequency of MDSCs ([3]; Figure 1B): reduction | frequency of TAMs ([3]; Figure 1C): reduction | frequency of CD8+ T cells ([3]; Figure 1D): failed to increase | frequency of CD3+CD4+ T cells ([3]; Figure S3): No significant change | IC50 (YUMM1.7P cells): 3.12 µM | ERK phosphorylation [4]: considerable reduction | IC50 (YUMM1.7R cells; read-out: IC50, YUMM1.7R (condition 1)): 10.4 µM | IC50 (YUMM1.7R cells; read-out: IC50, YUMM1.7R (condition 2)): 9.48 µM
